Measured values pooled from the literature.
Each line is one published result; the experiments were not run side by side. ≈ marks a conversion by molar mass, not a printed value.

CCCCS(=O)(=O)Oc1cc(C(C)C)ccc1C — IC50 (Escherichia coli; microbial growth, broth dilution; ATCC25922): 156 µg/mL (≈ 578 µM)
CCCS(=O)(=O)Nc1ccc(F)c(C(=O)c2c[nH]c3ncc(Cl)cc23)c1F — MIC (Staphylococcus aureus; microbial growth; NCTC8325): > 30 µM
c1ccc(-c2cccc(Nc3nccc(NC4CCCCC4)n3)c2)nc1 — EC50 (MV4-11; cell growth or viability, ATP luminescence; 72 h): 3230 nM
Cc1ccc2nc(-n3nc(C(C)C)c4c3-c3ccccc3C4=O)sc2c1 — inhibition zone (Staphylococcus aureus; microbial growth, well diffusion; NCIM5021; 250 µg/mL): 13 mm
CC(C)(C)Nc1ccnc(Nc2cccc(-c3cccnc3)c2)n1 — EC50 (MV4-11; cell growth or viability, ATP luminescence; 72 h): 25 nM
O=C1NC(=S)N/C1=C\c1ccc(-c2ccc(N(c3ccccc3)c3ccccc3)cc2)cc1 — MBC (Staphylococcus aureus; microbial killing, broth dilution; ATCC25923): > 1000 µg/mL
CC(C)c1nn(-c2nc3ccc(Br)cc3s2)c2c1C(=O)c1ccccc1-2 — inhibition zone (Staphylococcus aureus; microbial growth, well diffusion; NCIM5021; 125 µg/mL): 11 mm
c1cncc(-c2cccc(Nc3nccc(NC4CCOCC4)n3)c2)c1 — EC50 (MV4-11; cell growth or viability, ATP luminescence; 72 h): 1880 nM
CNC(=O)c1cc(Oc2ccc(NC(=O)Nc3cc(C(C)(C)C)nn3-c3ccc4ncccc4c3)c(F)c2)ccn1 — MIC (Staphylococcus aureus; microbial growth; NCTC8325): > 30 µM
CC(C)Cc1nn(-c2nc3ccc(Br)cc3s2)c2c1C(=O)c1ccccc1-2 — inhibition zone (Staphylococcus aureus; microbial growth, well diffusion; NCIM5021; 500 µg/mL): 14 mm
O=C1c2ccccc2-c2n[nH]c3cccc1c23 — MIC (Staphylococcus aureus; microbial growth; NCTC8325): > 30 µM
Cc1ccc(C(C)C)cc1OS(=O)(=O)c1ccccc1 — IC50 (Escherichia coli; microbial growth, broth dilution; ATCC25922): 113 µg/mL
c1cncc(-c2cccc(Nc3nccc(NC4CCC4)n3)c2)c1 — EC50 (MV4-11; cell growth or viability, ATP luminescence; 72 h): > 17000 nM
CC(C)c1nn(-c2nc3ccccc3s2)c2c1C(=O)c1ccccc1-2 — inhibition zone (Staphylococcus aureus; microbial growth, well diffusion; NCIM5021; 250 µg/mL): 10 mm
Cc1cc(NC(=O)Nc2ccc3c(c2)OC(F)(F)O3)ccc1Cl — MIC (Staphylococcus aureus; microbial growth; NCTC8325): 0.5 µM (≈ 0.17 µg/mL)
CC[C@@H](C)Nc1ccnc(Nc2cccc(-c3cccnc3)c2)n1 — EC50 (MV4-11; cell growth or viability, ATP luminescence; 72 h): 25 nM
Cc1ccc2nc(-n3nc(C)c4c3-c3ccccc3C4=O)sc2c1 — inhibition zone (Staphylococcus aureus; microbial growth, well diffusion; NCIM5021; 500 µg/mL): 11 mm
NC(=O)c1ccc(-c2nc(-c3ccccn3)c(-c3ccc4c(c3)OCO4)[nH]2)cc1 — MIC (Staphylococcus aureus; microbial growth; NCTC8325): > 30 µM
